Source: ChEMBL document CHEMBL2311429, “Design, synthesis and crystallographic analysis of nitrile-based broad-spectrum peptidomimetic inhibitors for coronavirus 3C-like proteases” (Eur J Med Chem, 2013)
Calls of active or inactive are those of the source. No cut-off for these calls is given here.

Experiments:
[1] = target: T1, Caspase-3 (Homo sapiens) (UniProt P42574); test: Inhibition of caspase3 (unknown origin) using Ac-DEVD-pNA as substrate at 0.5 to 256 uM after 90 mins by spectrophotometry
T1 sequence (whole entry): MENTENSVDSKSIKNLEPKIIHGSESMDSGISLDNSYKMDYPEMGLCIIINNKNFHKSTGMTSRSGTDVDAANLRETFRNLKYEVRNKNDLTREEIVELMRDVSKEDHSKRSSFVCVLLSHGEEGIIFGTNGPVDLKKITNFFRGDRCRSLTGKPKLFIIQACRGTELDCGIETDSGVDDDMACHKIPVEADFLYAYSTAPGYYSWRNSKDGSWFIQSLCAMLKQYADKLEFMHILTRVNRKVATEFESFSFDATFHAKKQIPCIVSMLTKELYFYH

[2] = Inhibition of […] bronchitis virus 3C-like protease pretreated for 5 mins before substrate addition by fluorimetry
How it was run: (§1)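 3CL protease (0.5-1 μM) preincubated 5 min with inhibitor (0.5-256 μM), then 35 μM fluorescent-protein substrate added; cleavage followed by fluorescence. IC50 from four-parameter logistic fit of activity versus inhibitor concentration.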

[3] = Inhibition of human coronavirus HKU1 3C-like protease pretreated for 5 mins before substrate addition by fluorimetry; how it was run: as §1
[4] = Inhibition of human coronavirus OC43 3C-like protease pretreated for 5 mins before substrate addition by fluorimetry; how it was run: as §1
[5] = Inhibition of human coronavirus […] 3C-like protease pretreated for 5 mins before substrate addition by fluorimetry; set-up: species or system Human coronavirus 229E; how it was run: as §1
[6] = target: Replicase polyprotein 1ab (Severe acute respiratory syndrome-related coronavirus, UniProt P0C6X7); test: Inhibition of SARS coronavirus 3C-like protease pretreated for 5 mins before substrate addition by fluorimetry

For `CC(C)C[C@H](NC(=O)[C@@H](NC(=O)[C@H](C)NC(=O)OCc1ccccc1)C(C)C)C(=O)N[C@H](C#N)CCC(N)=O`, the inhibition [1] was “inactive”, the IC50 [2] was 1300 nM and the IC50 [3] was 1300 nM. It also gave an IC50 [4] of 1300 nM and an IC50 [5] of 1300 nM.

For `CC(C)C[C@H](NC(=O)[C@@H](NC(=O)[C@H](C)NC(=O)[C@H](CO)NC(=O)[C@@H](NC(=O)OCc1ccccc1)[C@@H](C)O)C(C)C)C(=O)N[C@H](C#N)CCC(N)=O`, the IC50 [6] was 39000 nM.

With `Cc1cc(C(=O)N[C@@H](C)C(=O)N[C@H](C(=O)N[C@@H](CC(C)C)C(=O)N[C@H](C#N)CCC(N)=O)C(C)C)no1` the IC50 [6] was 49000 nM.
